Measured values reported in PubChem BioAssay.
Calls of active or inactive are those of the source.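 Rule for the calls, unless noted: active = Her2 level under about 52% in both replicate screens, with viability over 70% of control (limit read from the data); inconclusive = Her2 under the limit in one screen only, or viability under 70%; inactive = Her2 level above the set limit.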

Key:
[1] = reducers of endogenous Her2 protein level, primary screen, SKBR3 breast tumor cells, AlphaScreen, ATP viability (AID 461); conditions: 18-24 h, measured here: SKBR3 viability, ATP luminescence, at 10 µM;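 for Her2 level: lower value means less Her2 protein in the cells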;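 for viability: percent of carrier control wells set as 100% viability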
[2] = molecular target: Receptor tyrosine-protein kinase erbB-2 (Homo sapiens) (UniProt P04626); experiment: as above; conditions: 18-24 h, at 10 µM, stronger effect = lower value
[3] = SK-BR-3 cell growth inhibitors, pilot screen, 24 h, human (AID 572;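 active = viability at or below 10% of carrier control in both of two separate runs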;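 note: compound exposure lasted between 18 and 24 h rather than exactly 24 h; 100% = carrier-treated control wells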); conditions: SK-BR-3 viability, CellTiter-Glo luminescence, at 10 µM, stronger effect = lower value
[4] = HUVEC growth inhibition – cell-based, human, primary screen (AID 575;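 active = viability at or below 30% in both replicate assays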;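 note: 100% = median of untreated cell wells with 0.1% DMSO on each plate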); conditions: HUVEC proliferation, CellTiter-Glo luminescence, 72 h; at 10 µM; stronger effect = lower value
Outline: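 Assay system: primary human umbilical vein endothelial cells / Buffer or medium: endothelial basal medium with 2% FBS plus growth supplements / Compound dosing: one dose, 10 µM final, 0.1% DMSO / Timing: 72 h treatment at 37 °C / Signal: CTG luminescence / Benchmarks: 32 DMSO-only cell-control wells (high), 32 MePR drug-control wells (low) per plate / Plate: collagen-coated 384-well format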

[5] = growth inhibitors of H69AR lung tumor, primary screen, human, duplicate replicates (AID 580;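 active = viability at or under a set limit in both replicates, limit being median viability minus 3 SD, cut at about 48% in these data, passing the limit was not always enough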;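 note: 100% = mean luminescence of untreated wells and 0% = no signal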); conditions: H69AR lung tumor cells viability, ATP luminescence, 72 h; at 10 µM; stronger effect = lower value
[6] = reversal of MRP1-mediated doxorubicin resistance, pilot screen, H69AR cells, doxorubicin co-treatment (AID 601;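 active = viability loss from added drug above about 55%, and viability with drug at most 40%, in both replicates, limit read from the data, passing the limit was not always enough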); conditions: CellTiter-Glo, 72 h, at 10 µM; for differential viability (reversal): stronger effect = higher value
[7] = 384-well plate pilot, post-Golgi transport modulator project, inhibition of yeast transport mutant growth (AID 636; in the data active = inhibition above about 31%); conditions: absorbance 615 nm, about 18 h, stronger effect = higher value
[8] = growth suppression of yeast trafficking mutant, preliminary HTS, modulators of trafficking downstream of Golgi apparatus project, 1536-format plate, OD 615 nm (AID 637; in the data active = inhibition above about 30%); conditions: yeast transport mutant growth, absorbance 615 nm, 18 h; stronger effect = higher value
[9] = H69AR cells + 2 uM doxorubicin, measured here: viability with 2 uM doxorubicin, stronger effect = lower value
[10] = H69AR cells, compound alone cytotoxicity

Receptor tyrosine-protein kinase erbB-2 (Homo sapiens), sequence (P04626 whole entry, looked up): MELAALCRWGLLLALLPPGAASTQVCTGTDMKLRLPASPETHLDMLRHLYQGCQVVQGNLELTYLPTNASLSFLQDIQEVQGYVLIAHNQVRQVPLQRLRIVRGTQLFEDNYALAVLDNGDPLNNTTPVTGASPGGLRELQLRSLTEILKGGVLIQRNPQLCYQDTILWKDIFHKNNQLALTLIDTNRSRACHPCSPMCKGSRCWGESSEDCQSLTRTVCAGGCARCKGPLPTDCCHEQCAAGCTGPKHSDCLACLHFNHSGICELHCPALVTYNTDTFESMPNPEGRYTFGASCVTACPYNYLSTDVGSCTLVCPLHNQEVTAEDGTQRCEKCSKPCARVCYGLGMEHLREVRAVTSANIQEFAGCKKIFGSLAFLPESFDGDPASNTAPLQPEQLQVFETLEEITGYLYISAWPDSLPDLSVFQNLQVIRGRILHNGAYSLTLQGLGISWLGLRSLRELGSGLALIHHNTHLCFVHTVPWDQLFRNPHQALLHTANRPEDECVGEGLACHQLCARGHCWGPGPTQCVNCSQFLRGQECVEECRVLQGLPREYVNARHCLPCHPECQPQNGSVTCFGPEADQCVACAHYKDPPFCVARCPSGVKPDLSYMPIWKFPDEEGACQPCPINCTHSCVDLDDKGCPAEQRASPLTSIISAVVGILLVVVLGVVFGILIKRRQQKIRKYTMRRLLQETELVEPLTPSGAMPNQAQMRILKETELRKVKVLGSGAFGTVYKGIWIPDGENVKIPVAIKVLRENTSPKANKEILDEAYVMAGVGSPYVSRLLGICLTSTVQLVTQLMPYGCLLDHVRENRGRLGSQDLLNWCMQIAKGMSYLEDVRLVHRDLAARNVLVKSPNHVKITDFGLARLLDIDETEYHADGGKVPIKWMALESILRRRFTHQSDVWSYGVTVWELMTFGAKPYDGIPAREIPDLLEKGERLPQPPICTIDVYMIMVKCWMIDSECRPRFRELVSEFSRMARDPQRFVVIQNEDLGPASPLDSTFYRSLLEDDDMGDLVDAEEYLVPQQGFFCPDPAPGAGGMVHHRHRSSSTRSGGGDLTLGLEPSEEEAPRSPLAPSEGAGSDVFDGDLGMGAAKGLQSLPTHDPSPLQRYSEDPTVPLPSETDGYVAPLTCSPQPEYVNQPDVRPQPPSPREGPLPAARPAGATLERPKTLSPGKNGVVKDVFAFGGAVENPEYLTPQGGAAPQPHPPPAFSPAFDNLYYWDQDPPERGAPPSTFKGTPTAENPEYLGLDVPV

Structure (SMILES) | viability [1] | Her2 level [2] | viability [3] | viability [4] | viability [5] | differential viability (reversal) ([6]; H69AR cells + 2 uM doxorubicin) | viability [6, 9] | viability [6, 10] | inhibition [7] | inhibition [8]
CCCN1C=CC(=C2C(=O)c3ccccc3C2=O)C=C1 | 88% | 123% (inactive) | 88% (inactive) | 42.9% (inactive) | 40.8% (active) | -3% (inactive) | 43.8% | 40.8% | -1.92% (inactive) | 1% (inactive)
CCOc1ccc(Cc2nn[nH]n2)cc1 | 86.5% | 84.5% (inactive) | 86.5% (inactive) | 108% (inactive) | 101% (inactive) | 5.14% (inactive) | 96.3% | 101% | -5.89% (inactive) | -3.49% (inactive)
O=C(NCC(=O)N1CCC(N2CCCCC2)CC1)C1CCCCC1 | 88.5% | 108% (inactive) | 88.5% (inactive) | 106% (inactive) | 94.4% (inactive) | 1.99% (inactive) | 92.5% | 94.4% | -5.84% (inactive) | -4.43% (inactive)
COc1cc2c(=O)n(Cc3ccccc3)c(=O)n(CC(=O)NCc3ccco3)c2cc1OC | 126% | 83% (inactive) | 126% (inactive) | 95.4% (inactive) | 86.2% (inactive) | -0.76% (inactive) | 87% | 86.2% | -8% (inactive) | -3.65% (inactive)
CCOC(=O)c1cccc(NC(=O)CS(=O)(=O)Cc2nc(-c3cccc(OC)c3)oc2C)c1 | 99.5% | 79% (inactive) | 99.5% (inactive) | 95.2% (inactive) | 85.3% (inactive) | -7.47% (inactive) | 92.8% | 85.3% | -7.87% (inactive) | -6.61% (inactive)
O=C(Nc1nnc(COc2ccc(F)cc2)s1)c1cccs1 | 107% | 88.5% (inactive) | 107% (inactive) | 60% (inactive) | 106% (inactive) | 21.3% (inactive) | 84.9% | 106% | -6.93% (inactive) | -0.48% (inactive)
Clc1ccc(Cc2nn3c(-c4ccncc4)nnc3s2)cc1 | 99.5% | 107% (inactive) | 99.5% (inactive) | 101% (inactive) | 96.9% (inactive) | -0.11% (inactive) | 97% | 96.9% | -1.05% (inactive) | 15.4% (inactive)
O=C(Nc1ccc2c(c1)OCO2)C1CCCN1C(=O)Nc1ccccc1F (stereo not given) | 110% | 90% (inactive) | 110% (inactive) | 104% (inactive) | 96.2% (inactive) | 8.28% (inactive) | 87.9% | 96.2% | -2.89% (inactive) | -3.97% (inactive)
Cc1ccc(S(=O)(=O)NCC2CCC(C(=O)NCCCN3CCOCC3)CC2)cc1 (stereo not given) | 89.5% | 93% (inactive) | 89.5% (inactive) | 92.7% (inactive) | 88.6% (inactive) | -8.07% (inactive) | 96.6% | 88.6% | -0.53% (inactive) | 24.9% (inactive)
COCCn1c(-c2ccc(OC)c(OC)c2)nc2ccccc21 | 93% | 108% (inactive) | 93% (inactive) | 105% (inactive) | 95.8% (inactive) | 4.81% (inactive) | 91% | 95.8% | -4.67% (inactive) | -5.81% (inactive)
COc1ccc(C)cc1NC(=O)c1nnn(Cc2cccc(F)c2)c1N | 85.5% | 102% (inactive) | 85.5% (inactive) | 64.9% (inactive) | 82.7% (inactive) | 9.66% (inactive) | 73% | 82.7% | -3.47% (inactive) | -5.9% (inactive)
Cc1nc2sc(C(c3ccc(Br)cc3)N3CC(C)OC(C)C3)c(O)n2n1 (stereo not given) | 80% | 112% (inactive) | 80% (inactive) | 109% (inactive) | 105% (inactive) | 15.2% (inactive) | 90.2% | 105% | -2.21% (inactive) | -3.44% (inactive)
CCOC(=O)Cn1nnnc1C(C(C)C)N(Cc1cc2c(C)cc(C)cc2[nH]c1=O)C1CCCC1 (stereo not given) | 98% | 102% (inactive) | 98% (inactive) | 58.6% (inactive) | 88.5% (inactive) | -1.4% (inactive) | 89.9% | 88.5% | -5.41% (inactive) | 16.6% (inactive)
Cc1ccc(CCNC(=O)CC2Oc3ccc(C)cc3NC2=O)cc1 (stereo not given) | 90% | 93.5% (inactive) | 90% (inactive) | 74.5% (inactive) | 96% (inactive) | 3.38% (inactive) | 92.6% | 96% | 5.47% (inactive) | -2.46% (inactive)
O=C(CSc1nc2ccccc2o1)Nc1ccccc1 | 107% | 124% (inactive) | 107% (inactive) | 105% (inactive) | 79% (inactive) | -11.4% (inactive) | 90.4% | 79% | -0.9% (inactive) | -4.83% (inactive)
Brc1ccc(-c2csc(/N=C/N3CCOCC3)n2)cc1 | 113% | 100% (inactive) | 113% (inactive) | 85% (inactive) | 97.6% (inactive) | 5.1% (inactive) | 92.5% | 97.6% | -4.4% (inactive) | -7.1% (inactive)

Structure (SMILES) | viability [1] | Her2 level [2] | viability [3] | viability [4] | viability [5] | differential viability (reversal) ([6]; H69AR cells + 2 uM doxorubicin) | viability [6, 9] | viability [6, 10] | inhibition [7] | inhibition [8]
Cc1c(C(=O)Nc2cnccn2)oc2ccccc12 | 110% | 72% (inactive) | 110% (inactive) | 58.6% (inactive) | 37.4% (active) | -35.3% (inactive) | 72.7% | 37.4% | -5.6% (inactive) | 3.49% (inactive)
NC(=O)c1nsnc1-c1ccccc1O | 105% | 124% (inactive) | 105% (inactive) | 99.9% (inactive) | 90.2% (inactive) | -6.96% (inactive) | 97.2% | 90.2% | 2.24% (inactive) | 16.8% (inactive)
CCC(=O)Nc1ccc(NC(=O)c2cccc(OC)c2)nc1 | 94% | 92.5% (inactive) | 94% (inactive) | 101% (inactive) | 97.8% (inactive) | 7.67% (inactive) | 90.2% | 97.8% | 0.14% (inactive) | -6.56% (inactive)
CCc1nnc(NC(=O)c2ccc(S(=O)(=O)NCC(C)C)cc2)s1 | 92.5% | 89% (inactive) | 92.5% (inactive) | 100% (inactive) | 98.3% (inactive) | 1.11% (inactive) | 97.2% | 98.3% | -5.95% (inactive) | 0.16% (inactive)
COCCOC(=O)C1=C(N)OC2=C(C(=O)CC(C)(C)C2)C1c1cccnc1 (stereo not given) | 76% | 101% (inactive) | 76% (inactive) | 101% (inactive) | 99% (inactive) | 7.16% (inactive) | 91.9% | 99% | -5.95% (inactive) | -1.31% (inactive)
Cc1ccc(NC(=O)Nc2ccc3c(c2)N(C)C(=O)CS3)nc1 | 108% | 68.5% (inactive) | 108% (inactive) | 45.5% (inactive) | 88.3% (inactive) | -8.16% (inactive) | 96.4% | 88.3% | -3.73% (inactive) | -0.33% (inactive)
COc1cccc(NC(=O)N2CCN(c3cccc(C)c3C)CC2)c1 | 102% | 72.5% (inactive) | 102% (inactive) | 68.5% (inactive) | 82.8% (inactive) | -4.58% (inactive) | 87.4% | 82.8% | 1.82% (inactive) | -3% (inactive)
COc1cccc(C(=O)Nc2ccc(N(C)C)cc2)c1OC | 97% | 78.5% (inactive) | 97% (inactive) | 90% (inactive) | 90.9% (inactive) | 10.3% (inactive) | 80.5% | 90.9% | -3.68% (inactive) | -1.27% (inactive)
O=C(O)CCC(=O)c1c[nH]c2ccccc12 | 88% | 114% (inactive) | 88% (inactive) | 88.4% (inactive) | 95.6% (inactive) | -5.4% (inactive) | 101% | 95.6% | 1.47% (inactive) | -4.76% (inactive)
COc1ccc(Oc2c(C)oc3cc(OC(=O)N4CCOCC4)ccc3c2=O)cc1 | 91% | 99% (inactive) | 91% (inactive) | 105% (inactive) | 101% (inactive) | -0.51% (inactive) | 101% | 101% | -5.6% (inactive) | -5.08% (inactive)
CCOc1cccc(OCCOCCN2CCCC2)c1 | 107% | 89% (inactive) | 107% (inactive) | 91.3% (inactive) | 89.4% (inactive) | -1.11% (inactive) | 90.5% | 89.4% | -6.22% (inactive) | -3.17% (inactive)
O=C(NC1CCCCC1)C1CC(O)CN1C(=O)OCc1ccccc1 (stereo not given) | 88% | 93% (inactive) | 88% (inactive) | 110% (inactive) | 93.4% (inactive) | 9.51% (inactive) | 83.9% | 93.4% | 0.13% (inactive) | -3.09% (inactive)
CN1CCN(CC(=O)Nc2ccc(Cl)cc2Cl)CC1 | 85.5% | 95% (inactive) | 85.5% (inactive) | 91.6% (inactive) | 93.8% (inactive) | 3.29% (inactive) | 90.5% | 93.8% | -3.29% (inactive) | 2.74% (inactive)
O=S(=O)(Nc1ncccn1)c1ccc(Nc2ncnc3ccccc23)cc1 | 97.5% | 93% (inactive) | 97.5% (inactive) | 81.2% (inactive) | 95.7% (inactive) | 1.15% (inactive) | 94.5% | 95.7% | -7.57% (inactive) | 3.11% (inactive)
Cc1ccc(-c2noc(C3CCCN(C(=O)c4ccccc4)C3)n2)o1 (stereo not given) | 86% | 95% (inactive) | 86% (inactive) | 94.8% (inactive) | 95.1% (inactive) | 4.09% (inactive) | 91% | 95.1% | -5.66% (inactive) | 0.33% (inactive)
CC(C)OC(=O)CN1C(=O)C(C)(C)Oc2ccc(C(=O)NC3CC3)cc21 | 96% | 92.5% (inactive) | 96% (inactive) | 93.1% (inactive) | 91.6% (inactive) | -2.77% (inactive) | 94.3% | 91.6% | -3.2% (inactive) | 1.94% (inactive)
